In PubChem BioAssay:
Active and inactive are the calls of the source. Rule as the data show it, unless noted: active = inhibition above about 30%; inactive = the rest.

Columns and labels:
[1] = reducers of endogenous Her2 protein level, primary screen, SKBR3 breast tumor cells, AlphaScreen, ATP viability (AID 461;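 active = Her2 level under about 52% in both replicate screens, with viability over 70% of control, limit read from the data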;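 as to Her2 level: lower value means less Her2 protein in the cells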;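 as to viability: percent of carrier control wells set as 100% viability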); conditions: 18-24 h, measured here: SKBR3 viability, ATP luminescence, at 10 µM
[2] = target: Receptor tyrosine-protein kinase erbB-2 (Homo sapiens) (UniProt P04626); test: as above; conditions: 18-24 h, at 10 µM, stronger effect = lower value
[3] = SK-BR-3 cell growth inhibitors, pilot screen, 24 h, human (AID 572;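 active = viability at or below 10% of carrier control in both of two separate runs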;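 also: compound exposure lasted between 18 and 24 h rather than exactly 24 h; 100% = carrier-treated control wells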); conditions: SK-BR-3 viability, CellTiter-Glo luminescence, at 10 µM, stronger effect = lower value
[4] = HUVEC growth inhibition – cell-based, human, primary screen (AID 575;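 active = viability at or below 30% in both replicate assays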;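 also: 100% = median of untreated cell wells with 0.1% DMSO on each plate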); conditions: HUVEC proliferation, CellTiter-Glo luminescence, 72 h; at 10 µM; stronger effect = lower value
In short: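 Test system: primary human umbilical vein endothelial cells; medium: endothelial basal medium with 2% FBS plus growth supplements; dosing: 10 µM compound only; times: 72 h treatment at 37 °C; signal: CTG luminescence; read-out: % viability relative to median vehicle-well signal on each plate; control set: vehicle and MePR control wells; plate: 384-well, collagen-coated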

[5] = growth inhibitors of H69AR lung tumor, primary screen, human, duplicate replicates (AID 580;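 active = viability at or under a set limit in both replicates, limit being median viability minus 3 SD, cut at about 48% in these data, passing the limit was not always enough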;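 also: 100% = mean luminescence of untreated wells and 0% = no signal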); conditions: H69AR lung tumor cells viability, ATP luminescence, 72 h; at 10 µM; stronger effect = lower value
[6] = reversal of MRP1-mediated doxorubicin resistance, pilot screen, H69AR cells, doxorubicin co-treatment (AID 601;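 active = viability loss from added drug above about 55%, and viability with drug at most 40%, in both replicates, limit read from the data, passing the limit was not always enough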); conditions: CellTiter-Glo, 72 h, at 10 µM; for differential viability (reversal): stronger effect = higher value
[7] = 384-well plate pilot, post-Golgi transport modulator project, inhibition of yeast transport mutant growth (AID 636; in the data active = inhibition above about 31%); conditions: absorbance 615 nm, about 18 h, stronger effect = higher value
[8] = growth suppression of yeast trafficking mutant, preliminary HTS, modulators of trafficking downstream of Golgi apparatus project, 1536-format plate, OD 615 nm (AID 637); conditions: yeast transport mutant growth, absorbance 615 nm, 18 h; stronger effect = higher value
[9] = H69AR cells + 2 uM doxorubicin, measured here: viability with 2 uM doxorubicin, stronger effect = lower value
[10] = H69AR cells, compound alone cytotoxicity

Sequence of Receptor tyrosine-protein kinase erbB-2 (Homo sapiens) (P04626 whole entry, looked up): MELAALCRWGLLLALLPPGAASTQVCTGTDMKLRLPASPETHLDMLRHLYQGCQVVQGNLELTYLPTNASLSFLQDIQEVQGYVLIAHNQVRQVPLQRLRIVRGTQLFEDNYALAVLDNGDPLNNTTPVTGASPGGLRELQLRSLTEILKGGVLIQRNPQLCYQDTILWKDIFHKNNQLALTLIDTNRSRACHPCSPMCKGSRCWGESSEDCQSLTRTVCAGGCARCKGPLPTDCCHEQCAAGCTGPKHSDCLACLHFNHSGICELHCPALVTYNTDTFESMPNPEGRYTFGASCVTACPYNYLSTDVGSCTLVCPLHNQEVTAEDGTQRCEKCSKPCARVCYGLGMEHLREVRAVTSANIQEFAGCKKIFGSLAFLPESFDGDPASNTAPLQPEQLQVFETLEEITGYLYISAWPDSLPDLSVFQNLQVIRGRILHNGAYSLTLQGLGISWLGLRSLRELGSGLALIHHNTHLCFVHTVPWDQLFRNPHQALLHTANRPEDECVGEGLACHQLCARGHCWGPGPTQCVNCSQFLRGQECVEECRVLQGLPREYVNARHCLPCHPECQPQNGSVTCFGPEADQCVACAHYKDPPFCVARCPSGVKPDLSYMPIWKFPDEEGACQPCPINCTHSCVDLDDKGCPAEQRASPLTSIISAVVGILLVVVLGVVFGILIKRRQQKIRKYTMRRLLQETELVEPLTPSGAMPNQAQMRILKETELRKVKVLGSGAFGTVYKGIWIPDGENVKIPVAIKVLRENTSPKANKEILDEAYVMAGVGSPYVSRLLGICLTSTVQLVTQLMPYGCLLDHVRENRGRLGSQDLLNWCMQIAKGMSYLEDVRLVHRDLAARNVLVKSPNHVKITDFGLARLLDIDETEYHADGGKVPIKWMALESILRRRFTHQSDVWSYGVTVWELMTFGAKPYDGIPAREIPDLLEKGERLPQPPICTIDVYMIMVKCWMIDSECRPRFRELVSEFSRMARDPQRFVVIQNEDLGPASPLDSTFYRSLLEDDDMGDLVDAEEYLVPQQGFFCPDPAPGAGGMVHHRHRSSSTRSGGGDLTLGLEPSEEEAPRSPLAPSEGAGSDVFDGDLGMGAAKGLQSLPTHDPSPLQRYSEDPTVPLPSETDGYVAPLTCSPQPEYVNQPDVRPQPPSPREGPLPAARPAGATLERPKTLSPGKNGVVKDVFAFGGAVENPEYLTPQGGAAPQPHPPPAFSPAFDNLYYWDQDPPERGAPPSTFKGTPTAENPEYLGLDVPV

| Compound | viability [1] | Her2 level [2] | viability [3] | viability [4] | viability [5] | differential viability (reversal) ([6]; H69AR cells + 2 uM doxorubicin) | viability [6, 9] | viability [6, 10] | inhibition [7] | inhibition [8] |
| --- | --- | --- | --- | --- | --- | --- | --- | --- | --- | --- |
| O=C1CC(c2ccco2)CC(O)=C1C=NCC1NCCc2ccccc21 (stereo not given) | 78.5% | 98.5% (inactive) | 78.5% (inactive) | 91.5% (inactive) | 90.7% (inactive) | -3.47% (inactive) | 94.1% | 90.7% | -0.92% (inactive) | 7.14% (inactive) |
| CCOC(=O)N1CCC(NC(=O)C2CCCN2C(=O)OCc2ccccc2)CC1 (stereo not given) | 93% | 106% (inactive) | 93% (inactive) | 103% (inactive) | 90.7% (inactive) | -2.27% (inactive) | 93% | 90.7% | 2.89% (inactive) | -7.1% (inactive) |
| Cc1c(NC(=O)c2ccc(COc3ccc4ccccc4c3)o2)c(=O)n(-c2ccccc2)n1C | 88.5% | 91% (inactive) | 88.5% (inactive) | 91.2% (inactive) | 99% (inactive) | 13.7% (inactive) | 85.3% | 99% | -5.47% (inactive) | -5.9% (inactive) |
| COc1cccc(-n2c(C)nc3c(cnn3-c3ccc(Cl)cc3)c2=O)c1 | 92.5% | 86% (inactive) | 92.5% (inactive) | 79.8% (inactive) | 76.3% (inactive) | -1.66% (inactive) | 78% | 76.3% | -4.47% (inactive) | 4.19% (inactive) |
| O=c1/c(=C/c2ccco2)sc2nc(-c3ccccc3Br)nn12 | 97% | 89.5% (inactive) | 97% (inactive) | 99.8% (inactive) | 92.4% (inactive) | 4.5% (inactive) | 87.9% | 92.4% | -6.8% (inactive) | 1.64% (inactive) |
| O=C(NCc1ccco1)Nc1ccc2nsnc2c1 | 104% | 114% (inactive) | 104% (inactive) | 51.5% (inactive) | 22% (active) | -1.17% (inactive) | 23.2% | 22% | -3.6% (inactive) | -6.45% (inactive) |
| COc1ccc(N(CC(=O)N2CCCCC2)S(=O)(=O)c2ccccc2)c(OC)c1 | 91% | 94.5% (inactive) | 91% (inactive) | 91.9% (inactive) | 86.5% (inactive) | -2.6% (inactive) | 89.1% | 86.5% | -1.03% (inactive) | -3.83% (inactive) |
| COc1ccccc1C1/C(=C(/O)c2ccccc2)C(=O)C(=O)N1CC(C)C (stereo not given) | 104% | 89.5% (inactive) | 104% (inactive) | 81.4% (inactive) | 82.1% (inactive) | -2.33% (inactive) | 84.4% | 82.1% | -2.47% (inactive) | 5.24% (inactive) |
| CC(=O)c1ccc2c3c(cccc13)C(=O)N(c1c(C)nn(C)c1C)C2=O | 99% | 108% (inactive) | 99% (inactive) | 112% (inactive) | 104% (inactive) | 0.09% (inactive) | 104% | 104% | 1.07% (inactive) | 1.31% (inactive) |
| CCN(CC)CCOC(=O)c1cccc(OC)c1 | 115% | 105% (inactive) | 115% (inactive) | 96.9% (inactive) | 90.2% (inactive) | -4.21% (inactive) | 94.4% | 90.2% | -5.07% (inactive) | -2.79% (inactive) |
| CCCS(=O)(=O)C(=C1Nc2ccccc2N1)S(=O)(=O)CCC | 105% | 97.5% (inactive) | 105% (inactive) | 93.4% (inactive) | 103% (inactive) | 12.9% (inactive) | 89.8% | 103% | -5.68% (inactive) | 4.13% (inactive) |
| COc1cccc(OCCn2ccnc2)c1 | 90.5% | 104% (inactive) | 90.5% (inactive) | 89.6% (inactive) | 89.4% (inactive) | -3.7% (inactive) | 93.1% | 89.4% | -4.93% (inactive) | -9.21% (inactive) |
| Cc1c(NC(=O)c2coc(=O)c(Br)c2)c(=O)n(-c2ccccc2)n1C | 85% | 27.5% (active) | 85% (inactive) | 72.9% (inactive) | 1.47% (active) | -0.165% (inactive) | 1.64% | 1.47% | -4.55% (inactive) | -4.92% (inactive) |
| c1ccc(-c2n[nH]c3ccccc23)cc1 | 118% | 85% (inactive) | 118% (inactive) | 84.9% (inactive) | 103% (inactive) | 11.4% (inactive) | 91.9% | 103% | -3.55% (inactive) | 2.1% (inactive) |
| Cc1cc(Cl)ccc1NC(=O)CSc1nnc(Cc2cccs2)n1Cc1ccco1 | 77.5% | 95.5% (inactive) | 77.5% (inactive) | 68.3% (inactive) | 77.2% (inactive) | -8.29% (inactive) | 85.5% | 77.2% | -3.92% (inactive) | 1.97% (inactive) |
| Cc1cc2ccccc2n1CCNC(=O)c1ccc(S(=O)(=O)N2CCOCC2)cc1 | 95.5% | 90% (inactive) | 95.5% (inactive) | 85% (inactive) | 93% (inactive) | -4.87% (inactive) | 97.8% | 93% | -7.57% (inactive) | 1.75% (inactive) |

| Compound | viability [1] | Her2 level [2] | viability [3] | viability [4] | viability [5] | differential viability (reversal) ([6]; H69AR cells + 2 uM doxorubicin) | viability [6, 9] | viability [6, 10] | inhibition [7] | inhibition [8] |
| --- | --- | --- | --- | --- | --- | --- | --- | --- | --- | --- |
| CN1CCN(C(=O)C2(NC(=O)Nc3cccc(F)c3)CCCCC2)CC1 | 81% | 97% (inactive) | 81% (inactive) | 97.4% (inactive) | 93.9% (inactive) | -9.36% (inactive) | 103% | 93.9% | -3.65% (inactive) | -3.02% (inactive) |
| COc1ccccc1CNS(=O)(=O)c1cccc(S(=O)(=O)N2CCOCC2)c1 | 91.5% | 101% (inactive) | 91.5% (inactive) | 81.6% (inactive) | 91.7% (inactive) | 3.38% (inactive) | 88.3% | 91.7% | -3.2% (inactive) | -1.48% (inactive) |
| Cn1c(=O)c2c(nc(NCc3ccco3)n2C/C=C/c2ccccc2)n(C)c1=O | 100% | 84.5% (inactive) | 100% (inactive) | 89.3% (inactive) | 101% (inactive) | 5.26% (inactive) | 96.1% | 101% | -1.69% (inactive) | 0.16% (inactive) |
| O=C1c2cccnc2C(O)N1Cc1ccc(F)cc1 (stereo not given) | 104% | 88% (inactive) | 104% (inactive) | 88.8% (inactive) | 102% (inactive) | 3.87% (inactive) | 97.7% | 102% | -4.53% (inactive) | 2.95% (inactive) |
| COc1ccc(S(=O)(=O)NCCOc2ccccc2)cc1OC | 94% | 90.5% (inactive) | 94% (inactive) | 97.7% (inactive) | 91.5% (inactive) | -2.55% (inactive) | 94.1% | 91.5% | 6.76% (inactive) | 2.3% (inactive) |
| Nc1nc(CSc2nc3ccccc3[nH]2)nc(N2CCOCC2)n1 | 96% | 100% (inactive) | 96% (inactive) | 109% (inactive) | 92.8% (inactive) | 0.96% (inactive) | 91.9% | 92.8% | -0.13% (inactive) | -3.83% (inactive) |
| O=C(O)CCn1c(SCc2ccccc2)nc2ccccc21 | 116% | 107% (inactive) | 116% (inactive) | 112% (inactive) | 89.3% (inactive) | 12.2% (inactive) | 77% | 89.3% | -5.73% (inactive) | 5.65% (inactive) |
| COc1ccccc1OC(=O)c1ccc(SC)cc1OC | 83% | 88% (inactive) | 83% (inactive) | 98.4% (inactive) | 94.1% (inactive) | 2.65% (inactive) | 91.4% | 94.1% | 1.05% (inactive) | -5.97% (inactive) |
| COc1ccc(CCNC(=O)CSc2nnc(CNc3ccc(Cl)cc3)o2)cc1OC | 112% | 89% (inactive) | 112% (inactive) | 60.5% (inactive) | 84.3% (inactive) | -6.59% (inactive) | 90.9% | 84.3% | -0.65% (inactive) | -4.29% (inactive) |
| CCn1cc(C(=O)OCc2ccc(F)cc2)c(=O)c2ccc(C)nc21 | 104% | 82% (inactive) | 104% (inactive) | 89.3% (inactive) | 79.3% (inactive) | 1.26% (inactive) | 78.1% | 79.3% | -2.27% (inactive) | 0.16% (inactive) |
| O=C(O)CCC(=O)Nc1nc(-c2ccccc2)cs1 | 92% | 84.5% (inactive) | 92% (inactive) | 98.5% (inactive) | 91.3% (inactive) | -4.88% (inactive) | 96.1% | 91.3% | -6.4% (inactive) | -1.48% (inactive) |
| COc1ccc(C(=O)CN2C(=O)NC3(CCCc4ccccc43)C2=O)cc1OC (stereo not given) | 98% | 84.5% (inactive) | 98% (inactive) | 95.6% (inactive) | 88.6% (inactive) | 10.9% (inactive) | 77.7% | 88.6% | -1.87% (inactive) | 2.42% (inactive) |
| Cc1c(C#N)c(N)c(C(=O)c2ccccc2)n1Cc1ccccc1 | 83.5% | 122% (inactive) | 83.5% (inactive) | 97.3% (inactive) | 87.4% (inactive) | 0.08% (inactive) | 87.3% | 87.4% | -7.57% (inactive) | -16.4% (inactive) |
| CCCCn1c(SCC(=O)NCc2ccccc2)nc2ccc(N3CCOCC3)cc2c1=O | 80% | 89.5% (inactive) | 80% (inactive) | 98.1% (inactive) | 74% (inactive) | -5.76% (inactive) | 79.8% | 74% | -1.22% (inactive) | 1.8% (inactive) |
| O=C(CSc1nnnn1C1CCCC1)NCc1ccc2c(c1)OCO2 | 86% | 89% (inactive) | 86% (inactive) | 93.7% (inactive) | 102% (inactive) | 3.33% (inactive) | 98.6% | 102% | -6.22% (inactive) | 2.46% (inactive) |
| CCCCOC(=O)Cn1c(=N)n(CCN2CCOCC2)c2ccccc21 | 77% | 102% (inactive) | 77% (inactive) | 85.4% (inactive) | 95.5% (inactive) | 16.3% (inactive) | 79.2% | 95.5% | -7.47% (inactive) | 0.16% (inactive) |
